Experimental data published in the RNAGym collection of RNA variant scans (doi:10.1126/science.aae0568).
Fewer inactive variants are shown than the library holds.

B1: tRNA (parent)
chain: GUUCCGUUGGCGUAAUGGUAACGCGUCUCCCUCCUAAGGAGAAGACUGCGGGUUCGAGUCCCGUACGGAACG

Variants of: B1
Test: yeast fitness relative to wild type (ratio to wild type); higher = fitter; tRNA-Arg(CCU), competitive growth, 37 C, YPD
How it was run: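 Gene amplicons from the start population and from each of six end populations were read by 100-nucleotide paired-end sequencing. Those end populations came from pooled Saccharomyces cerevisiae strains carrying tRNA-Arg(CCU) gene variants at the native locus, competed in YPD at 37°C for 24 hours. Fitness relative to wild type was worked out from changes in genotype frequencies. Genotypes needed ≥ 100 starting reads, and estimates < 0.5 were set to 0.5.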

Row | Variant | yeast fitness
1 | GUUCCGUUGGCGUCAUGGUAACGCAUCUGCCUCCUAAGGAGAAGAGUGCGGGUUCGAGUCACGUACGGAACG [A14C G25A C29G C46G C61A] | 0.569
2 | GUUCCGUUGGCGUAAUCGUCACGCGUCUCCCUCCUAAGGAGAAGACUGCGGCUUCGAGUCCCGUACGGAACG [G17C A20C G52C] | ≤ 0.5
3 | GUUCCGUUGGCGUAAGGGUAACGCGUCUCCCUCCUAAGGAGAAGACUGCGGGUUCGAGUCCUGUACGGACCG [U16G C62U A70C] | 0.565
4 | GUUCCGUUGGCGUAAGGGUAAGGCGUCUCCCCCCUAAGGAGAAGACUGCGGGUUCGAGUCCCGUACGGAACG [U16G C22G U32C] | 0.767
5 | GUUCCGUUCGCGUAAUGGUAACGCGUCUCCAUCCUAAGGAGAAGACUGGGGGUUGGAGUCCCGUACGGACCG [G9C C31A C49G C55G A70C] | ≤ 0.5
6 | GUUACGUUGGCGUAAUGGUAACGUGUCUCCCUCCUAAGGAGAAGACUGCGGGUUCGAGUCCCGUCCGGAACG [C4A C24U A65C] | 0.65
7 | GUUCCGUUGGCGUAAUGGUAACGGGUCUCCCUCUUAAGGAGAAGACUGCGGGCUGGAGUCCAGUACGGAACG [C24G C34U U53C C55G C62A] | ≤ 0.5
8 | GUUCCGUUGGUGUAGUGGUAACGCGUGUCCCUCCUAAGGAGAAGACUGCGGGUUCCAGUCCCGUACGGAACG [C11U A15G C27G G56C] | ≤ 0.5
9 | GUUCCGUUGGCGUAAUGGUAACGCGUCUCCCGCCUAAGGAGAAGGCUGCGGGUUCGAGUCCCGUACGGUACG [U32G A45G A69U] | 0.553
10 | GUUCCGUUGGCGUAAUGGUAACGCGUCUCCCUCCUAAGGAGAAGACAGCGGGUUCGAGUCCCGUACGGAUCG [U47A A70U] | 1.06
11 | GUUCCGUUGGGGUAAUGGUAAAGCGUCUCCCUCCUAAGGAGAAGAGUGCGGGUUCGAGUCCCGUACGGAACG [C11G C22A C46G] | ≤ 0.5
12 | GUCCCGUUGGCGUAAUGGUAACGCGUCUCUCUCCUAAGGAGAAGACUGCGGGUUUGAAUCCCGUACGGAACG [U3C C30U C55U G58A] | ≤ 0.5
13 | GUUCCGUUGGCGUAAUGGUAACGCGUCCCCCUCCUAAGGAGAAGACUGUGGGUUCGAGUCCCGUACGGAACG [U28C C49U] | 0.905
14 | GCUCCGUUGGCGUAAUGGUAACGCGUCUCCCUCCUUAGGAGAAGACUGCGGGUUCGAGUCCCGUCCGGAACG [U2C A36U A65C] | ≤ 0.5
15 | GUUCCGUUGGCGUACUGGUAACGCGUCUCCCUCCUAAAGAGAAGGCUGCGGAUUCGAGUCGCGUACGGAACG [A15C G38A A45G G52A C61G] | 0.539
16 | GUUCCGUUGGCGUAAUGGUAACGCGUCUCCCUCCUAAGGAGAUGACUGCGGGUUCGAGUCCCGCACGGAACG [A43U U64C] | 1.02
17 | GUUCCGUUGGCGUAAUGGUAACGGGUUUCCCUCCUAAGGAGAAGACUGCGGGUUCGAGUCCCGUACGGAACG [C24G C27U] | 0.73
18 | GUUCCGUUGGCGUAAUGCUAACGCGUCUCCCUCCUAAGGAGAAGACUGCGGGUUGGAGUCCCGUACGGAACG [G18C C55G] | 0.585
19 | GUUCAGUUGGCGUAAUGGUAACGCGUCUCCCUCCUAAGGCGAAGAUUGCGGCUUCGAGUCCCGUACGGACCG [C5A A40C C46U G52C A70C] | ≤ 0.5

Row | Variant | yeast fitness
20 | GUUCCGUUGGCGUAAUGGUAACGCGUCUCCCUCCUAAGGAGAAGACUGCGCGUUCGAGGCCCGUACGGAACG [G51C U59G] | 0.508
21 | GUUCCGGUGGCGUGAUGGUAACGCGUCUCCCUCCGAAGGAGAGGACUGCGGGUUCGAGUCCCGUACGGAACG [U7G A14G U35G A43G] | 0.557
22 | GUUCCGUUGGCGUAAUGGUUAGGCGUCUCCCUCCUAAGGGGAAGACUGCGGGUUCGAGUCCCGUACGGAUCG [A20U C22G A40G A70U] | ≤ 0.5
23 | GUUCCGUUAGCGUAAUGGUAACGCGUCUCCCUCCUAAGGAGAAGACUGCGGGUUCGAGUCCAGUAUGGAACG [G9A C62A C66U] | ≤ 0.5
24 | GUUCCGUUGGCGUAAAGGUAACGCGUCUCCCUCCUAAGGAGAUGACUGCGGGUUCGAGUCCGGUAAGGCACG [U16A A43U C62G C66A A69C] | ≤ 0.5
25 | GUUCCGUUGGCGUAAUGGUAACGCGUCUCCCUCCUAAGGUGAAGACUGCCGGUUCGAGUCCCGUACGGAACG [A40U G50C] | 0.726
26 | GUCCCGUUGGCGUAAUGGUCACCCGUCUCCCUCCUAAGGAGAAGACUGCGGGUUCGAGUCCCGUACGGAACG [U3C A20C G23C] | ≤ 0.5
27 | GUUCCGUUGGCGUCAUGGUAACGCGUCUCGCUCCUAGGGAGAAGGCUGCGGGUUCGAGCCCCGUACCGAACG [A14C C30G A37G A45G U59C G67C] | ≤ 0.5
28 | GUUCCGUUGCCGUAAUGGAAACGCGUCUCGCUCCUAAGGCGAAGACUGCGGGUUCGAGUCCCGUACCGAACG [G10C U19A C30G A40C G67C] | ≤ 0.5
29 | GUUACAUUGGCGUAAUGGUAACGCAUCUGCCUCCUAAGGAGAAGACUGCGGGUUCGGGUCCCGUACGGAACG [C4A G6A G25A C29G A57G] | ≤ 0.5
30 | GUUCCGUUGGCGUAAAGGCAACGCGUCUCCCUCCUAAGGAGAAGACUGCGGGUUCGAGUCACGUUCGGAACG [U16A U19C C61A A65U] | 0.6
31 | GUUCCGUUGGCGUAAUGGUAAAGCGUAUCCCUCCUAAGGAGAAGACUGCGGGUUCGAGCCCCGUACGGAACG [C22A C27A U59C] | 0.586
32 | GUCCCGUUGGCGUAAUGGUAACGCGUCUCCCUCCUAAGGAGAAGCGUGAGGGUUCGAGUCCCGUACGGUACG [U3C A45C C46G C49A A69U] | ≤ 0.5
33 | GUUCCGUUGGUGUAAUGGUAACGCGUCUCCCUCGUAAGGAGAAGACUGCGGGUUGGAGCUCCGUACUGAACG [C11U C34G C55G U59C C60U G67U] | ≤ 0.5
34 | GUUCCGGUGGCGUAAUGGUAACCCGUCUCCCUCCUAAGGAGAAGACUGCGGGUACGCGUCCCGUACGGAUCG [U7G G23C U54A A57C A70U] | ≤ 0.5
35 | GUUCCGUUGGCGUAAUGGUAACGCAUCUCCCUCUUAAGGAGAAGACUGCGGGUUCGAGUCCCGUACGGAACG [G25A C34U] | 0.574
36 | GUUCCGUUGGCCUAAUGGUCACGCGUGUCCCUCCUAAGGAGAAGGCUGCGGGUUCGAGUCCCGUAAGGAACG [G12C A20C C27G A45G C66A] | ≤ 0.5
37 | GUUCGGUUGGCGUAAUGGUAACGCGUCUCCCUCCUAAGGAGAAGACUGAGGGUUCGAGUCCCAUACGGAACG [C5G C49A G63A] | ≤ 0.5
38 | GUUCCGUUCGCGUAAUGGUAACGCGUCUACCGCCUAAGGAGAAGACUGCGGGUUCGAGUCCCGUAUGGAACG [G9C C29A U32G C66U] | ≤ 0.5
